{"data": "Published values collected from several papers", "CYP2D6": "Cytochrome P450 2D6 (CYP2D6, Homo sapiens, UniProt P10635)", "note": "Each line is one published result; the experiments were not run side by side."}
{"Structure (SMILES)": "Cc1ccc(C(CS(=O)(=O)c2ccccc2)=NNC2=NC(=O)C(=NNc3ccc([N+](=O)[O-])cc3)S2)cc1", "tested on": "WM 266-4", "assay": "cell growth or viability, MTT", "setting": "1.6 µg, 48 h", "measurement": "viability", "result": "50.5%"}
{"Structure (SMILES)": "COc1cc2c3c(n(CCCN4CCOCC4)c(=O)c2cc1OC)-c1cc2c(cc1C3=O)OCO2", "system": "female beagle dog, plasma", "setting": "intravenous, 10 mg/m², infusion", "measurement": "half-life", "result": "8 h"}
{"Structure (SMILES)": "Oc1c(-n2ccnn2)cnn1-c1cc(N2CCOCC2)ncn1", "system": "female dog, plasma", "setting": "oral, 1.5 mg/kg", "measurement": "half-life", "result": "2.2 h"}
{"Structure (SMILES)": "Cc1ccc(C(CS(=O)(=O)c2ccccc2)=NNc2nc(C)c(N=Nc3cccc(C)c3)s2)cc1", "tested on": "WM 266-4", "assay": "cell growth or viability, MTT", "setting": "1.6 µg, 48 h", "measurement": "viability", "result": "52.6%"}
{"Structure (SMILES)": "COC(=O)C1CCN(C(=O)c2ccc(N(CCCO)Cc3cnc4nc(N)nc(N)c4n3)cc2)CC1", "tested on": "CYP2D6", "assay": "enzyme activity, inhibitor, luciferase", "setting": "10 µM", "measurement": "inhibition", "result": "-27.1%"}
{"Structure (SMILES)": "CC[C@@H]1CN(C(=O)NCC(F)(F)F)C[C@@H]1c1cnc2cnc3[nH]ccc3n12", "system": "beagle dog, plasma", "setting": "oral, 1 mg/kg, single dose", "measurement": "AUC(0-t)", "result": "558 ng·h/mL"}
{"Structure (SMILES)": "CC(C)(O)c1coc(S(=O)(=O)NC(=O)Nc2c3c(cc4c2CCC4)CCC3)c1", "tested on": "J774.A1", "assay": "cell growth or viability, MTT", "setting": "10 µM, 4 h", "measurement": "viability", "result": "94.9%"}
{"Structure (SMILES)": "CC(C)(C)c1nc(-c2cccc(NS(=O)(=O)c3c(F)cccc3F)c2F)c(-c2ccnc(N)n2)s1", "tested on": "WM 266-4", "assay": "cell growth or viability, MTT", "setting": "1.6 µg, 48 h", "measurement": "viability", "result": "64.6%"}
{"Structure (SMILES)": "COCCc1ccc(OCC(O)CNC(C)C)cc1 (stereo not shown)", "tested on": "CYP2D6", "system": "human, plasma", "setting": "oral, 100 mg, single dose, healthy volunteers", "measurement": "Cmax", "result": "123 ng/mL"}
{"Structure (SMILES)": "C#C[C@]1(CO)O[C@@H](n2cnc3c(N)nc(F)nc32)C[C@@H]1O", "tested on": "Ca-Ski", "assay": "cell growth or viability, MTT", "setting": "24 h", "measurement": "CC50", "result": "> 50 µg/mL"}
{"Structure (SMILES)": "NC(=S)NN=C(CS(=O)(=O)c1ccccc1)c1ccc(F)cc1", "tested on": "WM 266-4", "assay": "cell growth or viability, MTT", "setting": "1.6 µg, 48 h", "measurement": "viability", "result": "48.6%"}
{"Structure (SMILES)": "Cc1nc(-c2cnc(NC(C)C)n(C)c2=O)ccc1Oc1ccnc(-c2cnn(C)c2)c1", "system": "male beagle dog, plasma", "setting": "oral, 3 mg/kg", "measurement": "AUC(0-t)", "result": "7030 ng·h/mL"}
{"Structure (SMILES)": "CCOC(=O)C1CCN(C(=O)c2ccc(N(CC)Cc3cnc4nc(N)nc(N)c4n3)cc2)CC1", "tested on": "CYP2D6", "assay": "enzyme activity, inhibitor, luciferase", "setting": "10 µM", "measurement": "inhibition", "result": "-4.18%"}
